ChEMBL document CHEMBL5678799 (Biochem J, 2009)
The source made the active and inactive calls. No cut-off for these calls is given here.

What was measured:
[1] = target: Casein kinase II subunit alpha (Homo sapiens) (UniProt P68400); experiment: Inhibition of recombinant human N-terminal His6-tagged CK2alpha1 (2 to 391 residues) expressed in Escherichia coli assessed as remaining activity at 1 uM using RRRDDDSDDD as substrate incubated for 30 mins in presence of [gamma-33P]ATP by filter binding method relative to control
How it was run: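 Radiometric panel assay run robotically at 21 °C for 30 min, linear in time and enzyme. […] Activity is expressed as percentage of the compound-omitted control, averaged from triplicates ± S.D.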

[2] = target: Tyrosine-protein kinase CSK (Homo sapiens) (UniProt P41240); experiment: Inhibition of recombinant human N-terminal GST-tagged CSK (1 to 450 residues) expressed in Escherichia coli assessed as remaining activity at 1 uM Cdc2 peptide as substrate incubated for 30 mins in presence of [gamma-33P]ATP by filter binding method relative to control
How it was run: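 Incubations ran robotically for 30 min at room temperature (21 °C) under linear conditions. Results are percent activity remaining versus controls without compound, as the mean of triplicates ± S.D.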

[3] = target: Dual specificity mitogen-activated protein kinase kinase 1 (Homo sapiens) (UniProt Q02750); experiment: Inhibition of recombinant human MKK1 (2 to 393 residues) expressed in Escherichia coli assessed as remaining activity at 1 uM using MBP as substrate incubated for 30 mins in presence of [gamma-33P]ATP by filter binding method relative to control
How it was run: (§1)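 Kinase panel run robotically at 21 °C for 30 min, linear in time and enzyme. […] Compound tested at 1 or 10 µM. Activity given as percentage of incubations without compound, mean of triplicates ± S.D.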

[4] = target: Serine/threonine-protein kinase Nek2 (Homo sapiens) (UniProt P51955); experiment: Inhibition of recombinant human N-terminal His6-tagged NEK2A (1 to 445 residues) expressed in baculovirus infected Sf21 cells assessed as remaining activity at 1 uM using RFRRSRRMI as substrate incubated for 30 mins in presence of [gamma-33P]ATP by filter binding method relative to control
[5] = target: Mitogen-activated protein kinase 13 (Homo sapiens) (UniProt O15264); experiment: Inhibition of recombinant human GST-tagged P38delta (1 to 365 residues) expressed in Escherichia coli assessed as remaining activity at 1 uM using MBP as substrate incubated for 30 mins in presence of [gamma-33P]ATP by filter binding method relative to control; how it was run: as §1
[6] = target: Ribosomal protein S6 kinase alpha-3 (Homo sapiens) (UniProt P51812); experiment: Inhibition of recombinant human N-terminal His6-tagged RSK2 (2 to 740 residues) expressed in baculovirus infected Sf21 cells assessed as remaining activity at 1 uM using KKLNRTLSVA as substrate incubated for 30 mins in presence of [gamma-33P]ATP by filter binding method relative to control
How it was run: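 Assays ran 30 min at 21 °C, robotically and in the linear range. Remaining activity is given relative to incubations lacking compound, as the average of triplicate determinations ± S.D.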

[7] = target: Vascular endothelial growth factor receptor 1 (Homo sapiens) (UniProt P17948); experiment: Inhibition of recombinant human N-terminal GST-tagged VEGFR1 (784 to 1338 residues) expressed in baculovirus infected Sf21 cells assessed as remaining activity at 1 uM using KKKSPGEYVNIEFG as substrate incubated for 30 mins in presence of [gamma-33P]ATP by filter binding assay relative to control
How it was run: (§2)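 Panel assays were run for 30 min at 21 °C, within the linear range for time and enzyme. […] Results are percent activity remaining relative to compound-free control, averaged from triplicate ± S.D.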

[8] = target: Serine/threonine-protein kinase Chk1 (Homo sapiens) (UniProt O14757); experiment: Inhibition of recombinant human N-terminal GST-tagged CHK1 (1 to 476 residues) expressed in baculovirus infected Sf21 cells assessed as remaining activity at 10 uM using CHKtide as substrate incubated for 30 mins in presence of [gamma-33P]ATP by filter binding method relative to control
How it was run: (§3)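 Robotic radiometric panel assay, 30 min at room temperature (21 °C), with 10 mM magnesium acetate. […] Compound at 1 or 10 µM. Residual activity expressed relative to compound-free control; triplicate average ± S.D.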

[9] = target: Mitogen-activated protein kinase 8 (Homo sapiens) (UniProt P45983); experiment: Inhibition of recombinant human His6-tagged JNK1alpha1 (1 to 384 residues) expressed in baculovirus infected Sf21 cells assessed as remaining activity at 10 uM using ATF2 as substrate incubated for 30 mins in presence of [gamma-33P]ATP by filter binding method relative to control; how it was run: as §3
[10] = target: cAMP-dependent protein kinase catalytic subunit alpha (Homo sapiens) (UniProt P17612); experiment: Inhibition of recombinant human N-terminal GST-tagged PKAalpha (2 to 351 residues) expressed in Escherichia coli assessed as remaining activity at 10 uM using Kemptide as substrate incubated for 30 mins in presence of [gamma-33P]ATP by filter binding method relative to control; how it was run: as §2
[11] = target: Phosphatidylinositol 4-phosphate 3-kinase C2 domain-containing subunit beta (Homo sapiens) (UniProt O00750); experiment: Inhibition of PI3KC2beta (unknown origin) assessed as remaining activity at 10 uM using phosphatidylinositol as substrate incubated for 30 mins in presence of ATP relative to control
How it was run: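 PI3KC2β assayed with 20 μM phosphatidylinositol, 0.2 mM ATP, 2 mM MgCl2, in Tris/HCl pH 7.5 with CHAPS, 30 min at room temperature. Stopped with EDTA, product detected by time-resolved FRET competition with PtdIns3P–biotin and SGK PX domain. Activity as % of no-compound control, triplicate.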

MEF = experiment: Induction of cell cycle arrest in mLST8 knockout MEF cells assessed as accumulation at S phase at 3 uM incubated for 1 to 3 days by propidium iodide staining based flow cytometric analysis (reference value: 59.7 +/- 0.49%); type: toxicity; settings: mouse, time 1-3 day
mTORC1 (Homo sapiens) = mTORC1 (Homo sapiens) (UniProt P42345+Q8N122+Q9BVC4); settings: HEK293, dose 300.0 nM, time 30.0 min
mTORC2 (Homo sapiens) [12] = target: T1, mTORC2 (Homo sapiens) (UniProt P42345+Q6R327+Q9BVC4+Q9BPZ7); settings: HEK293, dose 30-1000 nM, time 30.0 min
mTORC2 (Homo sapiens) [13] = target: T1, mTORC2 (Homo sapiens); settings: HEK293, dose 30-1000 nM, time 30.0 min; remark: listed apart in the source
mTORC2 (Homo sapiens) [14] = target: T1, mTORC2 (Homo sapiens); settings: HEK293, dose 30-1000 nM, time 30.0 min; remark: listed apart in the source
[15] = target: Phosphatidylinositol 3-kinase catalytic subunit type 3 (Homo sapiens) (UniProt Q8NEB9); experiment: Inhibition of VPS34 (unknown origin) assessed as remaining activity at 1 uM using phosphatidylinositol as substrate incubated for 60 mins in presence of ATP relative to control

Vascular endothelial growth factor receptor 1 (Homo sapiens), sequence (P17948 whole entry, the tested form may be a part): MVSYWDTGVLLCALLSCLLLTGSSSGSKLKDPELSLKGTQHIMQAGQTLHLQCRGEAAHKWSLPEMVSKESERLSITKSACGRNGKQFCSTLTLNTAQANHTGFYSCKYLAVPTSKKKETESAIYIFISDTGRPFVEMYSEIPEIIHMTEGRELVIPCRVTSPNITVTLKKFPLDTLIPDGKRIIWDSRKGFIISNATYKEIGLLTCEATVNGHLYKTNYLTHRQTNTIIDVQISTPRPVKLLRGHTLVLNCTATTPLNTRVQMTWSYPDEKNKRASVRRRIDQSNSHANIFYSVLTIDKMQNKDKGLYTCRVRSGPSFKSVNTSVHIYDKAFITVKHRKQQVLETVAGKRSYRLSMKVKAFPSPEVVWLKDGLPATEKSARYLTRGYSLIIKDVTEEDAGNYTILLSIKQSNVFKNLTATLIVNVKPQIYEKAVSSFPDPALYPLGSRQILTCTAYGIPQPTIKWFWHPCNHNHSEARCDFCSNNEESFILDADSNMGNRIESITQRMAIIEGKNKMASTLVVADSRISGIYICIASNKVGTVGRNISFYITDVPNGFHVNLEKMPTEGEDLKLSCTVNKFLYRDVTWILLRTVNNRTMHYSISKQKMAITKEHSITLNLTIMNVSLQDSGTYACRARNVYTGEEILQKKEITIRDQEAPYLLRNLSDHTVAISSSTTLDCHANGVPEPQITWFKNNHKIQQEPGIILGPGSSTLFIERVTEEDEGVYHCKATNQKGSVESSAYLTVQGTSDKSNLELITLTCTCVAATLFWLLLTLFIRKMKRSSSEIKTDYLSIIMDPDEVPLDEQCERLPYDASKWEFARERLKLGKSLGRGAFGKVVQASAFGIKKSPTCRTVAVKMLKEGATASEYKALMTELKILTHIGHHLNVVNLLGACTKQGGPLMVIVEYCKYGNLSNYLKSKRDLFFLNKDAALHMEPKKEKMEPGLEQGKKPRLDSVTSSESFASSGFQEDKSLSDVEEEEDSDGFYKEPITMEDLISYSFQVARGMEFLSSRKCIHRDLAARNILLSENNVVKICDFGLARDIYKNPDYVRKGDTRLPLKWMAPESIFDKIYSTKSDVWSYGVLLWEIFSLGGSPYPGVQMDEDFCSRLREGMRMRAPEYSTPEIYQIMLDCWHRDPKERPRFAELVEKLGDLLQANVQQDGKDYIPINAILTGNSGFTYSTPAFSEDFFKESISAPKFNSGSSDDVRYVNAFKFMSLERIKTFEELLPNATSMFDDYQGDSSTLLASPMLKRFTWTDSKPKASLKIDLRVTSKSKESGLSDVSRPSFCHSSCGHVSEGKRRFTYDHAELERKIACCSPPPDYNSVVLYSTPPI
Phosphatidylinositol 4-phosphate 3-kinase C2 domain-containing subunit beta (Homo sapiens), sequence (O00750 whole entry, the tested form may be a part): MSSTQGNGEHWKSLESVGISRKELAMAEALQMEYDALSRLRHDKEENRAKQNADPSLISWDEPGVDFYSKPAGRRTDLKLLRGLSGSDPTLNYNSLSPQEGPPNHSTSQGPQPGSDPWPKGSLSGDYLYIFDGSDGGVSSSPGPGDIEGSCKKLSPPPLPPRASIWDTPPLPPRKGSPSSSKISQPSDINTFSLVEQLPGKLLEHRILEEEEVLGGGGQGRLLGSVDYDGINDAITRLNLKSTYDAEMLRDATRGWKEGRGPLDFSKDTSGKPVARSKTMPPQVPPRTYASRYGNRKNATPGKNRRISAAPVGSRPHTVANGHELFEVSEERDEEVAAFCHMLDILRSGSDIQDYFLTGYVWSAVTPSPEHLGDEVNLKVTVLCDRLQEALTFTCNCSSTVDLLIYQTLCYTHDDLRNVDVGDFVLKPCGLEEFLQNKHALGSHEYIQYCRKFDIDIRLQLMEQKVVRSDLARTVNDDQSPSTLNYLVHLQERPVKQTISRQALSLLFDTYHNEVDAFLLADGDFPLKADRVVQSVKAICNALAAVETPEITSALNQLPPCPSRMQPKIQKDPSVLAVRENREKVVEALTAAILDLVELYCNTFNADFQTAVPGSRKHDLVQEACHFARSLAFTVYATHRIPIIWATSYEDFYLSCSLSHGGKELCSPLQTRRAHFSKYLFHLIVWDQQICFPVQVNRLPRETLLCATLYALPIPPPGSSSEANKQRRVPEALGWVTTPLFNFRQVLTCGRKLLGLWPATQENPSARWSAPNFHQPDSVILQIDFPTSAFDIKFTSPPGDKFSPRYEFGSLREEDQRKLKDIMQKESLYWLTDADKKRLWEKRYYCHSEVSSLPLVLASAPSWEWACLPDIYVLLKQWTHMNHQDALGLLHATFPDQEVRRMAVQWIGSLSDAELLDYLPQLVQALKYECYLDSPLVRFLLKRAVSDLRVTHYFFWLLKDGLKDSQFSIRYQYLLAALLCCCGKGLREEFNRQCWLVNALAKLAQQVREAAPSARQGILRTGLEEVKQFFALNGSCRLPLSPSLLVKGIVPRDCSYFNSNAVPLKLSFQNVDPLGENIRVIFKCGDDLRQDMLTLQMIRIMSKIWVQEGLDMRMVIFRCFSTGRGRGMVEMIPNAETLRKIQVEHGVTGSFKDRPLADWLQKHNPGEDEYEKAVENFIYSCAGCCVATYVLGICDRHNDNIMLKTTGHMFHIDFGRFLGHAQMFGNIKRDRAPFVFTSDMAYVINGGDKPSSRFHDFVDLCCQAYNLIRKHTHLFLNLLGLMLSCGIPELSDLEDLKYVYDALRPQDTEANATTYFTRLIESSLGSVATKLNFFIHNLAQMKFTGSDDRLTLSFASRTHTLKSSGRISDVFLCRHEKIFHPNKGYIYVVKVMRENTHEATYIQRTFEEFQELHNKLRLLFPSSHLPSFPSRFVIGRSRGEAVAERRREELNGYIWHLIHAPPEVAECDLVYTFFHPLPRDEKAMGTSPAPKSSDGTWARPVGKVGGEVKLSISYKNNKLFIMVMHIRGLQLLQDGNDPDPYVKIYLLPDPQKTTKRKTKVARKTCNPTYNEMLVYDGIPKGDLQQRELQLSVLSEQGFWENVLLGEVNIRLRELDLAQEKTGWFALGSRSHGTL
Tyrosine-protein kinase CSK (Homo sapiens), sequence (P41240 2-450 limits assumed): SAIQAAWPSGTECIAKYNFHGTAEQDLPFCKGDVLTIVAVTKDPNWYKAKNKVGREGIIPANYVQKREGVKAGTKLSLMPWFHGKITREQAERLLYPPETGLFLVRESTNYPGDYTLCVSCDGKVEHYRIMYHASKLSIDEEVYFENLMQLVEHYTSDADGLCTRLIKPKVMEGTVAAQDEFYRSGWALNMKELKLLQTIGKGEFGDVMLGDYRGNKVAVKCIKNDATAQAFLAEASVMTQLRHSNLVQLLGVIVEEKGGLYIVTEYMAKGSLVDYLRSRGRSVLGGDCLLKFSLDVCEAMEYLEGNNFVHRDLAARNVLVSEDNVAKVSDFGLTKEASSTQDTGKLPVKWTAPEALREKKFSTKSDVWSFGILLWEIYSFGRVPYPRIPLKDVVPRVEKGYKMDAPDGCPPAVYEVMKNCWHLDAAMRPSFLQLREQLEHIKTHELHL
Serine/threonine-protein kinase Chk1 (Homo sapiens), sequence (O14757 whole entry, the tested form may be a part): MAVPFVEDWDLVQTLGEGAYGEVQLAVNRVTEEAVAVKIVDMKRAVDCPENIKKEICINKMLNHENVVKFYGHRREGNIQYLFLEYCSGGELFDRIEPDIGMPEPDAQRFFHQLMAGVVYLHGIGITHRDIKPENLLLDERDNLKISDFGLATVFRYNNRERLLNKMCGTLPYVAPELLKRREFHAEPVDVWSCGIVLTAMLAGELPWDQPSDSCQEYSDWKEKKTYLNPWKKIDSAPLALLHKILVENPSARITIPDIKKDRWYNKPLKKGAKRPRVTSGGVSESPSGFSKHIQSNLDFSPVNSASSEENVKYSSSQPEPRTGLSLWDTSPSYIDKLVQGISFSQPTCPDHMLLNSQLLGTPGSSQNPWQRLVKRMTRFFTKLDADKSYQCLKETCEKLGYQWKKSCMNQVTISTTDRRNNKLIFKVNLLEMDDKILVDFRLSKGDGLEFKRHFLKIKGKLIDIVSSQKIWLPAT
Dual specificity mitogen-activated protein kinase kinase 1 (Homo sapiens), sequence (Q02750 whole entry, the tested form may be a part): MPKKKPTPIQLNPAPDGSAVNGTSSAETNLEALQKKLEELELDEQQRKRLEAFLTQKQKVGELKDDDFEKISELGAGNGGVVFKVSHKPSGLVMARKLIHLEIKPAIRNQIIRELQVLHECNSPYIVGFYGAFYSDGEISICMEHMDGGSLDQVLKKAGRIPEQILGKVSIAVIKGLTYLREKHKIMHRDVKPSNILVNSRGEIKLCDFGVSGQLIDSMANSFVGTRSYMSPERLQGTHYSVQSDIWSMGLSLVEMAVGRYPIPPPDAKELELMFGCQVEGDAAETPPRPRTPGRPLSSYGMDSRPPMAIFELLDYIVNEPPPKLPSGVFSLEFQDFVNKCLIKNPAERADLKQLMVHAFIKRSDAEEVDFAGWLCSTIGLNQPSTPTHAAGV
Mitogen-activated protein kinase 13 (Homo sapiens), sequence (O15264 whole entry, the tested form may be a part): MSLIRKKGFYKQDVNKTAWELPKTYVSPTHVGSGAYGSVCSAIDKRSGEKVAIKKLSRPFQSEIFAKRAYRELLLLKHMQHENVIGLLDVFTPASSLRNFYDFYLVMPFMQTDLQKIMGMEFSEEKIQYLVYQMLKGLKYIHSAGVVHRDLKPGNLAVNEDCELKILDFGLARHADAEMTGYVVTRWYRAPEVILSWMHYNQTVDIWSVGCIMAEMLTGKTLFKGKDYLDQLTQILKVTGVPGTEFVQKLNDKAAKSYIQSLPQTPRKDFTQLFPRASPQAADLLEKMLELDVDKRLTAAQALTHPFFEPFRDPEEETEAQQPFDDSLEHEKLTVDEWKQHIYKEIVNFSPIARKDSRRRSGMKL
Casein kinase II subunit alpha (Homo sapiens), sequence (P68400 whole entry, looked up, the tested form may be a part): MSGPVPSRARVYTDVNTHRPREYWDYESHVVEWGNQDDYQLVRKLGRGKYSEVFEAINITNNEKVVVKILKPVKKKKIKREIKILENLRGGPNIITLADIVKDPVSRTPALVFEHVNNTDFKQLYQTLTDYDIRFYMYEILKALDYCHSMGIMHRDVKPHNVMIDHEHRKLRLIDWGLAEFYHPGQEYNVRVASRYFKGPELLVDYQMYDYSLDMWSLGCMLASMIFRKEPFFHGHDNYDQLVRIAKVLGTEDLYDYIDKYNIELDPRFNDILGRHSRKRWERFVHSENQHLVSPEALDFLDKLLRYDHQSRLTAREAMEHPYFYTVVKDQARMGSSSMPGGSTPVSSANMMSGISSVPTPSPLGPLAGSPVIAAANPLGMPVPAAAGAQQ

Q: For `COc1ccc(-c2ccc3c(N4CCOCC4)nc(N4C[C@@H](C)O[C@@H](C)C4)nc3n2)cc1CO` [Ku-0063794], which Activity [1] is on record?
A: 104%

Q: And the Activity [2]?
A: 90%

Q: What about the Activity [3] of the same compound?
A: 96%

Q: And the Activity [4]?
A: 92%

Q: And the Activity [5]?
A: 72%

Q: What about the Activity [6] of the same compound?
A: 103%

Q: And the Activity [7]?
A: 92%

Q: And the Activity [8]?
A: 86%

Q: And the Activity [9]?
A: 93%

Q: And the Activity [10]?
A: 85%

Q: And the Activity [11]?
A: 82%

Q: And the Activity (MEF)?
A: 36.5%

Q: And the inhibition (mTORC1 (Homo sapiens))?
A: 90%

Q: And the inhibition (mTORC2 (Homo sapiens) [12])?
A: Active

Q: And the inhibition (mTORC2 (Homo sapiens) [13])?
A: Active

Q: What about the inhibition (mTORC2 (Homo sapiens) [14]) of the same compound?
A: Dose-Dependent Effect

Q: And the Activity [15]?
A: 101%
